According to ChEMBL document CHEMBL1129968, “Synthesis, dopamine transporter affinity, dopamine uptake inhibition, and locomotor stimulant activity of 2-substituted 3 beta-phenyltropane derivatives” (J Med Chem, 1997):
pIC50, pKi: −log10 of the molar value. “And” between values parts separate entries of the source, which are not always exact repeats. Equal entries are not always repeated.

Legend:
[1] = organism: Mus musculus; assay: Stimulation of locomotor activity of mice; type: functional
How it was run: (§1)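 Mice given drug or saline vehicle, with horizontal activity counts recorded in 10 min periods over a 60 min session. Eight mice per dose, doses in µmol/kg. The dose-response used the first 30 min after injection. ED50 is from the dose-response, and the maximal stimulant effect and time course were also assessed.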

[2] = organism: Rattus norvegicus; assay: Values for substitution for Cocaine in rats Trained to discriminate Cocaine from saline; type: functional
How it was run: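 Read-out is the percentage of responses on the cocaine-appropriate lever, with doses in µmol/kg. Lever selection was counted unreliable below 0.02 responses/s, and a point was dropped if fewer than half of subjects met this rate. Four to six rats per point. ED50 given with 95% confidence limits.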

[3] = target: T1, Sodium-dependent dopamine transporter (Rattus norvegicus, UniProt P23977); assay: Displacement of [3H]WIN-35428 from dopamine transporter (DAT) in Rat Caudate Putamen; type: tissue-based
T1 sequence (P23977 whole entry): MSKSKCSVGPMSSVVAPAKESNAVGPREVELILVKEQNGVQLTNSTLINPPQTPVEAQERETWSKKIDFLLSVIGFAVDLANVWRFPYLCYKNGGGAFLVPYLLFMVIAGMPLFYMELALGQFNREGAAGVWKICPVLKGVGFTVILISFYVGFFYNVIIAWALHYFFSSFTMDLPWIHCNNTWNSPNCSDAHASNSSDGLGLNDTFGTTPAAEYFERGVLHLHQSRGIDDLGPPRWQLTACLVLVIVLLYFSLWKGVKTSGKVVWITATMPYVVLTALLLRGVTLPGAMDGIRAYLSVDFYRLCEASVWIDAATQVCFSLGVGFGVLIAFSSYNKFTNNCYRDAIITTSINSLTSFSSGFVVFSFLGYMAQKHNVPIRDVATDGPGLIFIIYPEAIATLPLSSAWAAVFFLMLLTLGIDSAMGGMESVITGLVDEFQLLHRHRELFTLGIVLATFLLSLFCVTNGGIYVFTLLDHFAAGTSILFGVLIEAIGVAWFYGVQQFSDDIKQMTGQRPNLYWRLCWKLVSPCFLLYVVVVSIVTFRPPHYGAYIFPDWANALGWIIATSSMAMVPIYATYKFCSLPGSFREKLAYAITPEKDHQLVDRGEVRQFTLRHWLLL
How it was run: (§2)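 Ki is the inhibition constant derived for the unlabeled ligand. Values are the mean ± SEM of three experiments run in triplicate. Compounds were tested as HCl salts unless noted, some as fumarate salts. Data were fitted to single-site versus two-site binding models.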

[4] = organism: Rattus norvegicus; assay: Compound was evaluated for inhibition of [3H]- dopamine uptake in rat caudate - putamen tissue.; type: functional
How it was run: (§3)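 [3H]dopamine uptake into rat caudate-putamen tissue. IC50 values are the mean ± SEM of three experiments, each run in triplicate. Compounds were tested as HCl salts unless noted, some as fumarate salts.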

[5] = organism: Rattus norvegicus; assay: Compound was evaluated for inhibition of [3H]- dopamine Uptake in rat caudate - putamen tissue.; type: functional; how it was run: as §3
[6] = organism: Mus musculus; assay: Stimulation of locomotor activity of Mice; type: functional; how it was run: as §1
[7] = target: T1, Sodium-dependent dopamine transporter; assay: Compound was evaluated for its ability to displace [3H]WIN-35428 from dopamine transporter in rat caudate putamen tissue; type: tissue-based
How it was run: as §2, with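 “Rat caudate-putamen tissue, displacing bound [3H]WIN 35,428. Ki” for “Ki”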

SMILES	ED50 [1]	Max effect [1]	ED50 [2]	pKi [3]	pIC50 [4]	pIC50 [5]	ED50 [6]	pKi [7]
COC(=O)[C@H]1[C@@H](OC(=O)c2ccccc2)C[C@@H]2CC[C@H]1N2C [COCAINE]	20.8 µmol/kg	12518 Counts 10min-1	8.74 µmol/kg					
COC(=O)CCC1C(c2ccccc2)CC2CCC1N2C (stereo not given)				7.64	6.78			
CN1C2CCC1C(CCC(=O)c1ccccc1)C(c1ccccc1)C2 (stereo not given)				7.55		7.33		
COC(=O)/C=C/CCC1C(c2ccccc2)CC2CCC1N2C (stereo not given)	9.21 µmol/kg	17327 Counts 10min-1	15 µmol/kg	7.70		6.69		
COC(=O)/C=C/C1C(c2ccccc2)CC2CCC1N2C (stereo not given)		14996 Counts 10min-1	12.8 µmol/kg	7.66	6.91		4.74 µmol/kg	
COC(=O)[C@@H]1C2CC[C@H](C[C@@H]1c1ccccc1)N2C (single isomer, unassigned)				7.48 and 6.50		6.43		
CN1C2CCC1C(CCCO)C(c1ccccc1)C2 (stereo not given)	12 µmol/kg	20820 Counts 10min-1	12.9 µmol/kg	7.96		7.19		
CN1C2CCC1C(/C=C/CO)C(c1ccccc1)C2 (stereo not given)					6.80			7.59
CN1C2CCC1C(CCCc1ccccc1)C(c1ccccc1)C2 (stereo not given)				7.80		7.37		
COC(=O)CCCCC1C(c2ccccc2)CC2CCC1N2C (stereo not given)				7.52		6.89		
